Legend:
Format in all cases: functional
Yellow fever virus [1] = test: Antiviral activity against YFV Jimenez infected in Syrian golden hamster liver treated 4 hrs before viral challenge assessed as mean day to death at 50 mg/kg/day, ip bid for 8 days; settings: route intraperitoneal
Yellow fever virus [2] = test: Antiviral activity against YFV Jimenez infected in Syrian golden hamster assessed as mean day to death after 21 days post-infection at 50 mg/kg, ip bid for 7 days; settings: route intraperitoneal
Yellow fever virus [3] = test: Antiviral activity against YFV Jimenez infected in Syrian golden hamster assessed as weight change at 50 mg/kg, po bid for 7 days
Yellow fever virus [4] = test: Antiviral activity against YFV Jimenez infected in Syrian golden hamster assessed as serum alanine aminotransferase at 50 mg/kg, ip bid for 7 days; settings: route intraperitoneal
Procedure, shortened: (§1)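 YFV (Jimenez)-infected female hamsters were treated b.i.d. i.p. or p.o. Serum was drawn by ocular sinus at 6 dpi. ALT was read with a colorimetric kit adapted to microplates: substrate plus serum for 30 min at 37°C, then colour reagent and developer, absorbance at 505 nm. Values are IU/liter against saline controls.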

Yellow fever virus [5] = test: Antiviral activity against YFV Jimenez infected in Syrian golden hamster liver treated 4 hrs before viral challenge assessed as alanine aminotransferase at 50 mg/kg/day, ip bid for 8 days; settings: route intraperitoneal; procedure, shortened: as §1

NC(=O)c1ncn([C@@H]2O[C@H](CO)[C@@H](O)[C@H]2O)n1 [RIBAVIRIN]
Activity (Yellow fever virus [1]): 6 days
Activity (Yellow fever virus [2]): 6 days
Activity (Yellow fever virus [3]): 1.3 g
Activity (Yellow fever virus [4]): 120 IU/L
Activity (Yellow fever virus [5]): 120 IU/L

From ChEMBL document CHEMBL1145477, “Activity of T-1106 in a hamster model of yellow Fever virus infection” (Antimicrob Agents Chemother, 2007)
